Assay results from ChEMBL document CHEMBL3616442, “Unconventional Knoevenagel-type indoles: Synthesis and cell-based studies for the identification of pro-apoptotic agents” (Eur J Med Chem, 2015).

Assays:
[1] = test system: HCT-116; test: Growth inhibition of human HCT116 cells after 48 hrs by sulforhodamine B assay; type: functional; conditions: HCT-116, 48 h
Method in brief: (§1)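 NCI 60-cell-line screen. Compounds tested at five 10-fold dilutions from 10^-4 to 10^-8 M. Cells exposed for the last 48 h of a 72 h incubation, growth estimated by sulforhodamine B protein assay. GI50 is the concentration giving 50% growth inhibition. Values beyond the tested range are expressed as greater or lesser than the extreme concentration.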

[2] = Growth inhibition of human SF539 cells after 48 hrs by sulforhodamine B assay; type: functional; conditions: SF-539, 48 h
[3] = test system: ACHN; test: Growth inhibition of human ACHN cells after 48 hrs by sulforhodamine B assay; type: functional; method in brief: as §1
[4] = test system: SNB-75; test: Growth inhibition of human SNB75 cells after 48 hrs by sulforhodamine B assay; type: functional; conditions: SNB-75, 48 h
[5] = test system: SW-620; test: Growth inhibition of human SW620 cells after 48 hrs by sulforhodamine B assay; type: functional; conditions: SW-620, 48 h
[6] = Growth inhibition of human RPMI8226 cells after 48 hrs by sulforhodamine B assay; type: functional; conditions: RPMI-8226, 48 h
[7] = test system: Malme-3M; test: Growth inhibition of human MALME-3M cells after 48 hrs by sulforhodamine B assay; type: functional; method in brief: as §1
[8] = test system: SNB-19; test: Growth inhibition of human SNB19 cells after 48 hrs by sulforhodamine B assay; type: functional; conditions: SNB-19, 48 h
[9] = test system: SK-OV-3; test: Growth inhibition of human SKOV3 cells after 48 hrs by sulforhodamine B assay; type: functional; conditions: SK-OV-3, 48 h
[10] = Growth inhibition of human BT549 cells after 48 hrs by sulforhodamine B assay; type: functional; conditions: BT-549, 48 h; method in brief: as §1
[11] = test system: OVCAR-8; test: Growth inhibition of human OVCAR8 cells after 48 hrs by sulforhodamine B assay; type: functional; conditions: OVCAR-8, 48 h
[12] = test system: U-251; test: Growth inhibition of human U251 cells after 48 hrs by sulforhodamine B assay; type: functional; conditions: U-251, 48 h
[13] = test system: NCI-H322M; test: Growth inhibition of human NCI-H322M cells after 48 hrs by sulforhodamine B assay; type: functional; method in brief: as §1
[14] = Growth inhibition of human HOP92 cells after 48 hrs by sulforhodamine B assay; type: functional; conditions: HOP-92, 48 h; method in brief: as §1
[15] = test system: UACC-257; test: Growth inhibition of human UACC257 cells after 48 hrs by sulforhodamine B assay; type: functional; conditions: UACC-257, 48 h
[16] = test system: A498; test: Growth inhibition of human A498 cells after 48 hrs by sulforhodamine B assay; type: functional; conditions: A498, 48 h; method in brief: as §1
[17] = test system: CCRF-CEM; test: Growth inhibition of human CCRF-CEM cells after 48 hrs by sulforhodamine B assay; type: functional; method in brief: as §1
[18] = test system: OVCAR-4; test: Growth inhibition of human OVCAR4 cells after 48 hrs by sulforhodamine B assay; type: functional; conditions: OVCAR-4, 48 h; method in brief: as §1
[19] = test system: UACC-62; test: Growth inhibition of human UACC62 cells after 48 hrs by sulforhodamine B assay; type: functional; conditions: UACC-62, 48 h
[20] = test system: T47D; test: Growth inhibition of human T47D cells after 48 hrs by sulforhodamine B assay; type: functional
[21] = test system: DU-145; test: Growth inhibition of human DU145 cells after 48 hrs by sulforhodamine B assay; type: functional; conditions: DU-145, 48 h; method in brief: as §1
[22] = test system: MT4; test: Antiproliferative activity against human MT4 cells after 96 hrs by MTT assay; type: functional, cell-based; conditions: MT4, 96 h
Method in brief: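 Exponentially growing MT-4 cells (CD4+ human T-cells carrying integrated HTLV-1 genome), seeded at 1×10^5 cells/mL in RPMI-1640 with 10% FCS and antibiotics. Serial dilutions of compound (DMSO stock 100 mM, diluted in medium), 37 °C, 5% CO₂, 96 h. Viability read by MTT. 50% inhibition versus untreated controls by linear regression. Mean ± SD of three independent determinations.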

[23] = test system: OVCAR-5; test: Growth inhibition of human OVCAR5 cells after 48 hrs by sulforhodamine B assay; type: functional; conditions: OVCAR-5, 48 h
[24] = test system: SK-MEL-2; test: Growth inhibition of human SK-MEL-2 cells after 48 hrs by sulforhodamine B assay; type: functional; conditions: SK-MEL-2, 48 h
[25] = test system: PC-3; test: Growth inhibition of human PC3 cells after 48 hrs by sulforhodamine B assay; type: functional; conditions: PC-3, 48 h
[26] = test system: UO-31; test: Growth inhibition of human UO31 cells after 48 hrs by sulforhodamine B assay; type: functional; conditions: UO-31, 48 h
[27] = test system: M14; test: Growth inhibition of human M14 cells after 48 hrs by sulforhodamine B assay; type: functional; conditions: M14, 48 h; method in brief: as §1
[28] = test system: SK-MEL-5; test: Growth inhibition of human SK-MEL-5 cells after 48 hrs by sulforhodamine B assay; type: functional; conditions: SK-MEL-5, 48 h
[29] = test system: CAKI-1; test: Growth inhibition of human CAKI-1 cells after 48 hrs by sulforhodamine B assay; type: functional; conditions: CAKI-1, 48 h; method in brief: as §1
[30] = test system: KM12; test: Growth inhibition of human KM12 cells after 48 hrs by sulforhodamine B assay; type: functional; conditions: KM12, 48 h; method in brief: as §1
[31] = test system: 786-0; test: Growth inhibition of human 786-0 cells after 48 hrs by sulforhodamine B assay; type: functional; conditions: 786-0, 48 h; method in brief: as §1
[32] = test system: HT-29; test: Growth inhibition of human HT-29 cells after 48 hrs by sulforhodamine B assay; type: functional; conditions: HT-29, 48 h; method in brief: as §1
[33] = test system: HL-60(TB); test: Growth inhibition of human HL-60(TB) cells after 48 hrs by sulforhodamine B assay; type: functional; conditions: HL-60, 48 h
Method in brief: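 NCI 60-cell-line screen, HL-60(TB) included. Compound given at five 10-fold dilutions from 10^-4 to 10^-8 M. Cells exposed for the last 48 h of a 72 h incubation. Growth or viability estimated by sulforhodamine B protein assay. GI50 is the concentration giving 50% growth inhibition. Values outside the tested range are reported as greater or less than the highest or lowest concentration.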

[34] = test system: NCI-H23; test: Growth inhibition of human NCI-H23 cells after 48 hrs by sulforhodamine B assay; type: functional; conditions: NCI-H23, 48 h; method in brief: as §1
[35] = test system: NCI-H460; test: Growth inhibition of human NCI-H460 cells after 48 hrs by sulforhodamine B assay; type: functional; conditions: NCI-H460, 48 h; method in brief: as §1
[36] = test system: SR; test: Growth inhibition of human SR cells after 48 hrs by sulforhodamine B assay; type: functional
[37] = Growth inhibition of human COLO205 cells after 48 hrs by sulforhodamine B assay; type: functional; conditions: COLO 205, 48 h; method in brief: as §1
[38] = Growth inhibition of human SF295 cells after 48 hrs by sulforhodamine B assay; type: functional; conditions: SF-295, 48 h
[39] = test system: IGROV-1; test: Growth inhibition of human IGROV1 cells after 48 hrs by sulforhodamine B assay; type: functional; conditions: IGROV-1, 48 h; method in brief: as §1
[40] = test system: SF-268; test: Growth inhibition of human SF268 cells after 48 hrs by sulforhodamine B assay; type: functional; conditions: SF-268, 48 h
[41] = Growth inhibition of human NCI-ADR-RES cells after 48 hrs by sulforhodamine B assay; type: functional; method in brief: as §1
[42] = test system: K562; test: Growth inhibition of human K562 cells after 48 hrs by sulforhodamine B assay; type: functional; conditions: K562, 48 h; method in brief: as §1
[43] = test system: NCI-H522; test: Growth inhibition of human NCI-H522 cells after 48 hrs by sulforhodamine B assay; type: functional; conditions: NCI-H522, 48 h; method in brief: as §1

COc1ccc(-c2[nH]c3ccccc3c2/C=C(\C#N)S(=O)(=O)c2ccccc2)cc1
GI50 [1]: 0.399 µM | GI50 [2]: 0.299 µM | GI50 [3]: 1.9 µM | GI50 [4]: 0.379 µM | GI50 [5]: 0.506 µM | GI50 [6]: 2.1 µM | GI50 [7]: 1.2 µM | GI50 [8]: 0.863 µM | GI50 [9]: 0.528 µM | GI50 [10]: 1.6 µM | GI50 [11]: 1.3 µM | GI50 [12]: 0.473 µM | GI50 [13]: 1.5 µM | GI50 [14]: 2.3 µM | GI50 [15]: 10.7 µM | GI50 [16]: 1.1 µM | GI50 [17]: 1.3 µM | GI50 [18]: 0.578 µM | GI50 [19]: 0.597 µM | GI50 [20]: 0.533 µM | GI50 [21]: 0.45 µM | EC50 [22]: 0.2 µM | GI50 [23]: 1.9 µM | GI50 [24]: 18.1 µM | GI50 [25]: 0.557 µM | GI50 [26]: 4.7 µM | GI50 [27]: 0.383 µM | GI50 [28]: 0.344 µM | GI50 [29]: 0.997 µM | GI50 [30]: 0.374 µM | GI50 [31]: 1.2 µM | GI50 [32]: 0.314 µM | GI50 [33]: 0.294 µM | GI50 [34]: 0.932 µM | GI50 [35]: 0.404 µM | GI50 [36]: 0.35 µM | GI50 [37]: 0.254 µM | GI50 [38]: 0.5 µM | GI50 [39]: 19.3 µM | GI50 [40]: 1.1 µM | GI50 [41]: 0.428 µM | GI50 [42]: 0.535 µM | GI50 [43]: 3 µM
